Measurements: ChEMBL document CHEMBL3286129, “Optimization of peptidomimetic boronates bearing a P3 bicyclic scaffold as proteasome inhibitors” (Eur J Med Chem, 2014)

Assays:
Assay type in all cases: functional
SR = assay: Growth inhibition of human SR cells; conditions: for CC50: read-out: LC50 (the source's name)
[1] = Growth inhibition of human SF539 cells
NCI-H522 = assay: Growth inhibition of human NCI-H522 cells
HL-60(TB) = assay: Growth inhibition of human HL-60(TB) cells; conditions: for CC50: read-out: LC50 (the source's name)
T47D = assay: Growth inhibition of human T47D cells; conditions: for CC50: read-out: LC50 (the source's name)
[2] = Growth inhibition of human UO31 cells; conditions: UO-31
TK-10 = assay: Growth inhibition of human TK10 cells
HCT-116 = assay: Growth inhibition of human HCT116 cells
HT-29 = assay: Growth inhibition of human HT-29 cells
SK-MEL-5 = assay: Growth inhibition of human SK-MEL-5 cells
Malme-3M = assay: Growth inhibition of human MALME-3M cells; conditions: for CC50: read-out: LC50 (the source's name)
SNB-19 = assay: Growth inhibition of human SNB19 cells; conditions: for CC50: read-out: LC50 (the source's name)
MDA-MB-468 = assay: Growth inhibition of human MDA-MB-468 cells; conditions: for CC50: read-out: LC50 (the source's name)
[3] = Growth inhibition of human OVCAR4 cells; conditions: for GI50 / TGI: OVCAR-4; for CC50: OVCAR-4, read-out: LC50 (the source's name)
[4] = Cytotoxicity against human CNSC cells assessed as cell growth at 10 uM relative to control; conditions: read-out: Activity
How it was run: (§1)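 Single-concentration screen against a panel of human cancer cell lines. Each value is the mean percent growth across the cell lines of that tumour subpanel.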

[5] = Growth inhibition of human MOLT4 cells; conditions: for GI50 / TGI: MOLT-4; for CC50: MOLT-4, read-out: LC50 (the source's name)
[6] = Growth inhibition of human HCC2998 cells; conditions: HCC 2998
NCI-H226 = assay: Growth inhibition of human NCI-H226 cells; conditions: for CC50: read-out: LC50 (the source's name)
NCI-H460 = assay: Growth inhibition of human NCI-H460 cells
SK-MEL-28 = assay: Growth inhibition of human SK-MEL-28 cells
K562 = assay: Growth inhibition of human K562 cells; conditions: for CC50: read-out: LC50 (the source's name)
[7] = Cytotoxicity against human melanoma cells assessed as cell growth at 10 uM relative to control; conditions: read-out: Activity; how it was run: as §1
CAKI-1 = assay: Growth inhibition of human CAKI-1 cells; conditions: for CC50: read-out: LC50 (the source's name)
A549 = assay: Growth inhibition of human A549/ATCC cells; conditions: for CC50: read-out: LC50 (the source's name)
SNB-75 = assay: Growth inhibition of human SNB75 cells
SK-OV-3 = assay: Growth inhibition of human SKOV3 cells
IGROV-1 = assay: Growth inhibition of human IGROV1 cells
MDA-MB-231 = assay: Growth inhibition of human MDA-MB-231 cells; conditions: for CC50: read-out: LC50 (the source's name)
[8] = Growth inhibition of human LOXIMVI cells; conditions: LOX IMVI
MDA-MB-435 = assay: Growth inhibition of human MDA-MB-435 cells; conditions: for CC50: read-out: LC50 (the source's name)
SW-620 = assay: Growth inhibition of human SW620 cells
ACHN = assay: Growth inhibition of human ACHN cells
[9] = Growth inhibition of human BT549 cells; conditions: for GI50 / TGI: BT-549; for CC50: BT-549, read-out: LC50 (the source's name)
[10] = Cytotoxicity against human colon cancer cells assessed as cell growth at 10 uM relative to control; conditions: Cancer cell lines, read-out: Activity; how it was run: as §1
MCF7 = assay: Growth inhibition of human MCF7 cells; conditions: for CC50: read-out: LC50 (the source's name)
[11] = Growth inhibition of human HCT15 cells; conditions: for GI50 / TGI: HCT-15; for CC50: HCT-15, read-out: LC50 (the source's name)
NCI-H23 = assay: Growth inhibition of human NCI-H23 cells; conditions: for CC50: read-out: LC50 (the source's name)
[12] = read-out: LC50 (the source's name)

## CC(C)C[C@H](NC(=O)CCn1ccc2ccc(Br)cc2c1=O)B(O)O
SR
  GI50: 0.26 µM
  TGI: 11.6 µM
  CC50: > 100 µM
[1]; SF-539
  GI50: 0.21 µM
  TGI: 0.6 µM
[1]; SF-539, read-out: LC50 (the source's name)
  CC50: > 100 µM
NCI-H522
  GI50: 0.3 µM
  LC50: > 100 µM
  TGI: 2.25 µM
HL-60(TB)
  CC50: > 100 µM
T47D
  GI50: 0.78 µM
  TGI: 6.09 µM
  CC50: > 100 µM
[2]
  GI50: 0.98 µM
  LC50: > 100 µM
  TGI: 15.4 µM
TK-10
  GI50: 0.37 µM
  LC50: > 100 µM
  TGI: 15.6 µM
HCT-116
  GI50: 0.34 µM
  LC50: > 100 µM
  TGI: 2.55 µM
HT-29
  GI50: 0.45 µM
  LC50: > 100 µM
  TGI: > 100 µM
SK-MEL-5
  GI50: 0.37 µM
  LC50 (concentration killing 50% of cells): 82.5 µM
  TGI: 3.11 µM
Malme-3M
  GI50: 0.68 µM
  TGI: 7.95 µM
  CC50: > 100 µM
SNB-19
  GI50: 0.96 µM
  TGI: > 100 µM
  CC50: > 100 µM
MDA-MB-468
  GI50: 0.26 µM
  TGI: 0.74 µM
  CC50: > 100 µM
[3]
  GI50: 2.06 µM
  TGI: > 100 µM
  CC50: > 100 µM
[4]
  growth at 10 µM: 6.51%
[5]
  GI50: 0.31 µM
  TGI: > 100 µM
  CC50: > 100 µM
[6]
  GI50: 1.14 µM
  LC50: 8.42 µM
  TGI: 3.09 µM
NCI-H226
  GI50: 0.19 µM
  TGI: 0.42 µM
  CC50: 0.95 µM
NCI-H460
  GI50: 3.18 µM
  LC50: > 100 µM
  TGI: > 100 µM
SK-MEL-28
  GI50: 0.52 µM
  TGI: 29.7 µM
SK-MEL-28; [12]
  CC50: > 100 µM
K562
  GI50: 1.08 µM
  TGI: > 100 µM
  CC50: > 100 µM
[7]
  growth at 10 µM: -19.2%
CAKI-1
  GI50: 0.47 µM
  TGI: 10 µM
  CC50: > 100 µM
A549
  GI50: 2.39 µM
  TGI: > 100 µM
  CC50: > 100 µM
SNB-75
  GI50: 0.46 µM
  LC50: > 100 µM
  TGI: 3.82 µM
SK-OV-3
  GI50: 2.36 µM
  LC50: > 100 µM
  TGI: 71.5 µM
IGROV-1
  GI50: 5.1 µM
  LC50: > 100 µM
  TGI: > 100 µM
MDA-MB-231
  GI50: 1.2 µM
  TGI: 12.2 µM
  CC50: > 100 µM
[8]
  GI50: 0.22 µM
  TGI: 0.61 µM
MDA-MB-435
  GI50: 0.18 µM
  TGI: 0.37 µM
  CC50: 0.78 µM
SW-620
  GI50: 0.38 µM
  LC50: > 100 µM
  TGI: > 100 µM
ACHN
  GI50: 0.41 µM
  TGI: > 100 µM
ACHN; [12]
  CC50: > 100 µM
[9]
  GI50: 0.36 µM
  TGI: 4.32 µM
  CC50: > 100 µM
[10]
  growth at 10 µM: 4.45%
MCF7
  GI50: 0.39 µM
  TGI: > 100 µM
  CC50: > 100 µM
[11]
  GI50: 1.61 µM
  TGI: 22.1 µM
  CC50: > 100 µM
NCI-H23
  GI50: 1.59 µM
  TGI: > 100 µM
  CC50: > 100 µM

## CC(C)C[C@H](NC(=O)Cn1ccc2ccc(Br)cc2c1=O)B(O)O
SR
  GI50: 0.27 µM
  TGI: 12.2 µM
  CC50: > 100 µM
NCI-H522
  GI50: 0.59 µM
  LC50: 9.06 µM
  TGI: 2.54 µM
HL-60(TB)
  GI50: 0.38 µM
  TGI: 5.34 µM
  CC50: > 100 µM
T47D
  GI50: 0.78 µM
  TGI: 12.4 µM
  CC50: > 100 µM
[2]
  GI50: 1.61 µM
  LC50: 61.6 µM
  TGI: 11.1 µM
TK-10
  GI50: 0.65 µM
  LC50: > 100 µM
  TGI: 7.22 µM
HCT-116
  GI50: 0.6 µM
  LC50: 95.8 µM
  TGI: 3.57 µM
HT-29
  GI50: 0.73 µM
  LC50: > 100 µM
  TGI: 5.52 µM
SK-MEL-5
  GI50: 0.8 µM
  LC50 (concentration killing 50% of cells): 7.88 µM
  TGI: 2.65 µM
Malme-3M
  GI50: 4.31 µM
  TGI: > 100 µM
  CC50: > 100 µM
SNB-19
  GI50: 3.86 µM
  TGI: > 100 µM
  CC50: > 100 µM
MDA-MB-468
  GI50: 0.3 µM
  TGI: 1.1 µM
  CC50: > 100 µM
[3]
  GI50: 4.94 µM
  TGI: > 100 µM
  CC50: > 100 µM
[4]
  growth at 10 µM: 24.3%
[5]
  GI50: 0.3 µM
  TGI: 1.57 µM
  CC50: > 100 µM
[6]
  GI50: 2.46 µM
  LC50: 31.4 µM
  TGI: 6.37 µM
NCI-H226
  GI50: 0.47 µM
  TGI: 1.84 µM
  CC50: 5.39 µM
NCI-H460
  GI50: 5.58 µM
  LC50: > 100 µM
  TGI: 36.8 µM
K562
  GI50: 3.15 µM
  TGI: > 100 µM
  CC50: > 100 µM
[7]
  growth at 10 µM: -17.1%
CAKI-1
  GI50: 0.41 µM
  TGI: 10.5 µM
  CC50: > 100 µM
A549
  GI50: 4.58 µM
  TGI: > 100 µM
  CC50: > 100 µM
SNB-75
  GI50: 2.13 µM
  LC50: 63.3 µM
  TGI: 9.09 µM
SK-OV-3
  GI50: 8.73 µM
  LC50: > 100 µM
  TGI: > 100 µM
IGROV-1
  GI50: 6.16 µM
  LC50: > 100 µM
  TGI: 46.9 µM
MDA-MB-231
  GI50: 3.18 µM
  TGI: 19.8 µM
  CC50: > 100 µM
[8]
  GI50: 0.43 µM
  TGI: 1.85 µM
[8]; [12]
  CC50: 7.21 µM
MDA-MB-435
  GI50: 0.33 µM
  TGI: 1.29 µM
  CC50: 5.88 µM
SW-620
  GI50: 0.46 µM
  LC50: > 100 µM
  TGI: 8.19 µM
[9]
  GI50: 0.44 µM
  TGI: 2.65 µM
  CC50: > 100 µM
[10]
  growth at 10 µM: 3.27%
MCF7
  GI50: 0.42 µM
  TGI: > 100 µM
  CC50: > 100 µM
[11]
  GI50: 3.04 µM
  TGI: > 100 µM
  CC50: > 100 µM
NCI-H23
  GI50: 5.05 µM
  TGI: > 100 µM
  CC50: > 100 µM
